Assay [1] has as its system Rattus norvegicus. Nature of the assay: In vivo number of rotations at a dose of 0.2 mg/kg administered subcutaneously to Sprague-Dawley rats. The format is functional. As to conditions: route subcutaneous. In short, it runs like this:
(§1)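 Sprague-Dawley rats with unilateral 6-OHDA lesions of medial forebrain bundle, prescreened for rotation to amphetamine (5 mg/kg: 800 rotations/3 h) and apomorphine (0.2 mg/kg: 100 rotations/1 h). Subcutaneous dosing; rotations counted over 10 h, mean ± sem, n 5–10 per group. Each rat received four treatments, weekly, counterbalanced order.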

Assay [2] deals with Rattus norvegicus. Description: In vivo number of rotations at a dose of 2 mg/kg administered subcutaneously to Sprague-Dawley rats. The format is functional. As to conditions: route subcutaneous. In short, it runs like this: as §1
The subject of assay [3] is SK-N-MC. Nature of the assay: In vitro adenylate cyclase response in neuroblastoma cell line SK-N-MC. Format: functional, cell-based. As to conditions: Homo sapiens. In short, it runs like this: (§2)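 SK-N-MC human neuroblastoma cells with endogenous D1 receptor, seeded at 10⁵ cells/mL 1 day before assay (37 °C, 5% CO₂). Cells exposed to varying compound concentrations in assay buffer with 1 mM IBMX, 10 min at 37 °C; stopped with 0.1 N HCl; cAMP measured by radioimmunoassay; dose-response curves fitted by nonlinear regression.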

Assay [4] is described as follows: In vitro intrinsic activity which is the ratio of the cyclase response of compound relative to that of dopamine. The format is functional. In short, it runs like this:
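cAMP accumulation in SK-N-MC cells (endogenous D1), varying compound concentrations with 1 mM IBMX, 10 min at 37 °C, cAMP by radioimmunoassay, nonlinear curve fitting. Intrinsic activity taken as ratio of compound maximal cyclase response to that of dopamine.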

Assay [5] concerns SK-N-MC. Nature of the assay: In vitro adenylate cyclase response in neuroblastoma cell line. The conditions noted are these: Homo sapiens. Format: functional, cell-based. In short, it runs like this: as §2

The values that follow come from ChEMBL document CHEMBL1135440, “(+)-Dinapsoline: an efficient synthesis and pharmacological profile of a novel dopamine agonist” (J Med Chem, 2002).

For `CCCc1cc2c(s1)CN[C@@H]1CCc3cc(O)c(O)cc3[C@@H]21` [A-86929], the values for the Rotations/10 h with Rattus norvegicus [1] and with Rattus norvegicus [2] were 1100 and 4200, respectively.
Take `Oc1ccc2c(c1O)Cc1cccc3c1C2CNC3` (racemic): the Rotations/10 h stood at 1900 in the assay on Rattus norvegicus [1] and 4800 with Rattus norvegicus [2]. The EC50 (usually the midpoint of the concentration-response curve) in the assay with SK-N-MC [3] worked out at 190 nM. The Intrinsic activity in assay [4] was found to be 1.2.
`Oc1ccc2c(c1O)Cc1cccc3c1[C@H]2CNC3`: the Rotations/10 h amounted to 4100 in the assay on Rattus norvegicus [1] and 7000 with Rattus norvegicus [2]. Moreover, the EC50 in the assay on SK-N-MC [5] is 220 nM. For the same compound, the Intrinsic activity in assay [4] turned out to be 1.
Regarding `Oc1ccc2c(c1O)Cc1cccc3c1[C@@H]2CNC3`, the Rotations/10 h is reported as 8 in the assay with Rattus norvegicus [1] and 7 with Rattus norvegicus [2]. Besides, in the assay with SK-N-MC [5], the EC50 was more than 10000 nM.
